Source: ChEMBL document CHEMBL3286178, “Cell membrane mediated (-)-epicatechin effects on upstream endothelial cell signaling: evidence for a surface receptor” (Bioorg Med Chem Lett, 2014)
pKi: −log10 of the molar value. Active and inactive are the calls of the source. The calls are words filed in the database; no cut-off is given here.

How the values were obtained:
[1] = Binding affinity to rat brain cell membrane; type: cell membranes
Homo sapiens [2] = organism: Homo sapiens; assay: Induction of PI3K phosphorylation in calcium free HCAEC at 100 nM after 10 mins incubation by Western blot analysis
Procedure, shortened: (§1)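 Ca2+-free human coronary artery endothelial cells treated 10 min with 100 nM free or dextran-conjugated compound (conjugate dose expressed as equivalent bound compound); phospho-PI3K, phospho-PDK1, phospho-AKT, phospho-eNOS (Ser1177, Ser615) and PIP3 assessed, with or without PI3K inhibitor wortmannin; Western blots representative of three independent experiments.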

Homo sapiens [3] = organism: Homo sapiens; assay: Induction of PIP3 level in calcium free HCAEC at 100 nM after 10 mins incubation by Western blot analysis; type: functional; procedure, shortened: as §1
Homo sapiens [4] = organism: Homo sapiens; assay: Induction of PI3K phosphorylation in calcium free HCAEC at 100 nM after 10 mins incubation by Western blot analysis in presence of wortmannin; procedure, shortened: as §1
Homo sapiens [5] = organism: Homo sapiens; assay: Induction of PIP3 level in calcium free HCAEC at 100 nM after 10 mins incubation by Western blot analysis in presence of wortmannin; type: functional; procedure, shortened: as §1
Homo sapiens [6] = organism: Homo sapiens; assay: Induction of PI3K in calcium free HCAEC assessed as PDK1 phosphorylation at 100 nM after 10 mins incubation by Western blot analysis; procedure, shortened: as §1
Homo sapiens [7] = organism: Homo sapiens; assay: Induction of PI3K in calcium free HCAEC assessed as PDK1 phosphorylation at 100 nM after 10 mins incubation by Western blot analysis in presence of wortmannin; procedure, shortened: as §1
Homo sapiens [8] = organism: Homo sapiens; assay: Induction of PI3K in calcium free HCAEC assessed as Akt phosphorylation at 100 nM after 10 mins incubation by Western blot analysis; procedure, shortened: as §1
Homo sapiens [9] = organism: Homo sapiens; assay: Induction of PI3K in calcium free HCAEC assessed as Akt phosphorylation at 100 nM after 10 mins incubation by Western blot analysis in presence of wortmannin; procedure, shortened: as §1
[10] = molecular target: T1, Nitric oxide synthase 3 (Homo sapiens) (UniProt P29474); assay: Induction of eNOS activation in calcium free HCAEC assessed as phosphorylation at serine 1177 at 100 nM after 10 mins incubation; procedure, shortened: as §1
T1 sequence (whole entry): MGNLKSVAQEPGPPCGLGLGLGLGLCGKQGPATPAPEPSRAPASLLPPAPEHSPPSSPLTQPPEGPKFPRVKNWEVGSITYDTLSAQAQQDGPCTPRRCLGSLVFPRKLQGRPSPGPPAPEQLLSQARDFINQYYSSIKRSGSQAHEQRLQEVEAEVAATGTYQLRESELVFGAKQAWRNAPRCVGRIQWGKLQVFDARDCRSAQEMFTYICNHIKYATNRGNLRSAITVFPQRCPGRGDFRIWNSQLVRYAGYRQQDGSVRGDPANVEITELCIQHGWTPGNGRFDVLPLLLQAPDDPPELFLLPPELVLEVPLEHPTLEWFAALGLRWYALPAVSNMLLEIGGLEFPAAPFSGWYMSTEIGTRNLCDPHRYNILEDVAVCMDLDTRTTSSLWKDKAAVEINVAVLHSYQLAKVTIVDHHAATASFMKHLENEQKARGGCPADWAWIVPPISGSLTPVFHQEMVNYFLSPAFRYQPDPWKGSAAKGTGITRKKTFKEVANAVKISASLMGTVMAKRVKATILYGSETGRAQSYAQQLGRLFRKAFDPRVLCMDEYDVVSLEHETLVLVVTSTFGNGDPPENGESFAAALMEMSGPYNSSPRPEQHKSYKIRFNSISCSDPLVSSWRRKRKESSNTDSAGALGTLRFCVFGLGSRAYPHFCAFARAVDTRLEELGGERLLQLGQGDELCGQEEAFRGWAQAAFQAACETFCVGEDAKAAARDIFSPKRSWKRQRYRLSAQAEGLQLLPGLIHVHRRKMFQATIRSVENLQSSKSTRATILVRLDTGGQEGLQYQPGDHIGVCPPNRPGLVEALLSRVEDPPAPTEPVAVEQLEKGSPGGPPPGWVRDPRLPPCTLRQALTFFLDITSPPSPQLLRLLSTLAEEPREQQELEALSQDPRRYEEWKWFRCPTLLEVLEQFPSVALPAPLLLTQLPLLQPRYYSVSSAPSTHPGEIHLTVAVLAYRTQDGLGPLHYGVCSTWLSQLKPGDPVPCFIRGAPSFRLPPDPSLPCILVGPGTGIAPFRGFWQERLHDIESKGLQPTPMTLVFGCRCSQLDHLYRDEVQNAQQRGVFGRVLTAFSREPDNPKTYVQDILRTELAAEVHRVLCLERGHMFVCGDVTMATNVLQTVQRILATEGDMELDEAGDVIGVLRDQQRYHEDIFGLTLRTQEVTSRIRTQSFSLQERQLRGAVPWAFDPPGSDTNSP

[11] = molecular target: T1, Nitric oxide synthase 3 (Homo sapiens); assay: Induction of eNOS activation in calcium free HCAEC assessed as phosphorylation at serine 615 at 100 nM after 10 mins incubation; procedure, shortened: as §1
[12] = molecular target: T1, Nitric oxide synthase 3 (Homo sapiens); assay: Induction of eNOS activation in calcium free HCAEC assessed as phosphorylation at serine 1177 at 100 nM after 10 mins incubation in presence of wortmannin; procedure, shortened: as §1
[13] = molecular target: T1, Nitric oxide synthase 3 (Homo sapiens); assay: Induction of eNOS activation in calcium free HCAEC assessed as phosphorylation at serine 615 at 100 nM after 10 mins incubation in presence of wortmannin; procedure, shortened: as §1
Homo sapiens [14] = organism: Homo sapiens; assay: Effect on eNOS phosphorylation at Thr 495 in calcium free HCAEC at 100 nM after 10 mins incubation; type: functional
brain = assay: Binding affinity to rat brain cell membrane at 10 uM

## O=C(O[C@@H]1Cc2c(O)cc(O)cc2O[C@@H]1c1ccc(O)c(O)c1)c1cc(O)c(O)c(O)c1 [EPICATECHIN GALLATE]
[1]
  pKi: 7.60

## Oc1ccc(/C=C/c2cc(O)cc(O)c2)cc1 [RESVERATROL]
[1]
  pKi: 6.99

## Oc1cc(O)c2c(c1)O[C@H](c1ccc(O)c(O)c1)[C@H](O)C2
Homo sapiens [2]
  Activity: Active
Homo sapiens [3]
  Activity: Active
Homo sapiens [4]
  Activity: inactive
Homo sapiens [5]
  Activity: inactive
Homo sapiens [6]
  Activity: Active
Homo sapiens [7]
  Activity: inactive
Homo sapiens [8]
  Activity: Active
Homo sapiens [9]
  Activity: inactive
[10]
  Activity: Active
[11]
  Activity: Active
[12]
  Activity: inactive
[13]
  Activity: inactive
Homo sapiens [14]
  Activity: inactive
brain
  Activity: inactive

## O=C(O[C@@H]1Cc2c(O)cc(O)cc2O[C@@H]1c1cc(O)c(O)c(O)c1)c1cc(O)c(O)c(O)c1 [EPIGALOCATECHIN GALLATE]
[1]
  pKi: 7.60
